{"source": "paper PMC4371900", "about": "(International Journal of Nanomedicine, 2015)", "key": {"Cytostatic assay": {"experiment": "Cytostatic assay", "type": "cell-based", "settings": "human, Huh 5-2 cells", "outline": "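Huh 7 cells carrying subgenomic HCV replicon (Huh 5-2) were seeded at 5·10^3 cells/well in complete DMEM with G418. After 24 h, serial dilutions of test compound (free or γ-CD complex) were added in complete DMEM without G418. Cells proliferated 3 days at 37°C. Cell number was read by CellTiter 96 AQueous One.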"}, "[1]": {"tested_on": "genotype 1b Con1 HCV sub-genomic replicon (Huh 5-2 cells)", "experiment": "Antiviral assay with Huh 5-2 cells", "type": "cell-based, hepatitis C virus"}}}
{"compound": "OC[C@H]1O[C@@H]2O[C@H]3[C@H](O)[C@@H](O)[C@@H](O[C@H]4[C@H](O)[C@@H](O)[C@@H](O[C@H]5[C@H](O)[C@@H](O)[C@@H](O[C@H]6[C@H](O)[C@@H](O)[C@@H](O[C@H]7[C@H](O)[C@@H](O)[C@@H](O[C@H]8[C@H](O)[C@@H](O)[C@@H](O[C@H]9[C@H](O)[C@@H](O)[C@@H](O[C@H]1[C@H](O)[C@H]2O)O[C@@H]9CO)O[C@@H]8CO)O[C@@H]7CO)O[C@@H]6CO)O[C@@H]5CO)O[C@@H]4CO)O[C@@H]3CO", "note": "[γ-CD, γ-cyclodextrin]", "values": [{"measurement": "viability at 3 days", "setting": "Cytostatic assay", "value": 100, "unit": "%"}, {"measurement": "luminescence", "setting": "[1]; control tests with compound-free γ-CD (data not shown)", "value": 100, "unit": "%"}, {"measurement": "antiviral activity in cell assays", "setting": "[1]; delivered alone, free in solution", "value": "did not show antiviral activity"}]}
